# Measured values published in ChEMBL document CHEMBL3045217, “Factors affecting the synergy of thiabendazole, sodium bicarbonate, and heat to control postharvest green mold of citrus fruit” (J Agric Food Chem, 2008).
# How the values were obtained:
# Format in all cases: functional
# Penicillium digitatum [1] = assay: Fungicidal activity against TBZ-resistant Penicillium digitatum infected Nova mandarins assessed as postharvest green mold incidence at 400 mg/L treated for 1 min at 40 degC at 20 hr after fungal conidial inoculation measured after 5 days of storage at 20 degC in presence of 1% SBC (water Rvb = 76.7%)
# Penicillium digitatum [2] = assay: Fungicidal activity against Penicillium digitatum infected Valenica oranges assessed as fruit weight loss at 400 mg/L treated for 1 min at 40 degC postharvest at 20 hr after fungal conidial inoculation measured after 14 days of storage at 17 degC in presence of 1% SBC (water Rvb = 8.68%)
# Penicillium digitatum [3] = assay: Fungicidal activity against TBZ-sensitive Penicillium digitatum infected Nova mandarins assessed as postharvest green mold incidence at 600 mg/L treated for 1 min at 20 degC at 20 hr after fungal conidial inoculation measured after 5 days of storage at 20 degC (water Rvb = 100%)
# In short: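 Fruit were surface-disinfected in 1 g/L hypochlorite for 30 s, rinsed, dried, then wounded twice equatorially (2 mm × 2 mm rod). Inoculation was a 1 min dip in P. digitatum conidia, 1 × 10^5 conidia/mL final. Fruit were held 20 h at 20 °C and 90% RH, dipped 1 min (SBC wt/vol), and air-dried. Storage was 20 °C, 90% RH. Decay incidence (% fruit with lesions) was scored at 5 d for mandarins and 7 d for oranges. Three replicates of 40 fruit were used; arcsin-transformed data were compared by LSD, p ≤ 0.05.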
compound,measurement,setting,value
c1ccc2[nH]c(-c3cscn3)nc2c1 [THIABENDAZOLE],Activity,Penicillium digitatum [1],40%
same,Activity,Penicillium digitatum [2],8.11%
same,Activity,Penicillium digitatum [3],0%
